Bioassay records: PubChem BioAssay, several laboratories
Rows were chosen to be rich in hits. Some 4.3% of all compounds tested hit in one or more screens of this group.
TAAR1 antagonist – human TAAR1 antagonists, primary screen, Fluo-8 calcium fluorescence, CHO RD-HGA16 cells. Trace amine-associated receptor 1 (Homo sapiens), Q96RJ0. antagonist. inhibition, % at 3 µM. hit rate 1.5% among 360,000;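 active = inhibition above a per-plate cutoff, the mean inhibition of test compounds on that plate plus 3 SD, cut at about 49% in these data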;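 note: 0% = DMSO plus EC80 beta-PEA response and 100% = DMSO alone without agonist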
Target sequence (Q96RJ0 whole entry, looked up): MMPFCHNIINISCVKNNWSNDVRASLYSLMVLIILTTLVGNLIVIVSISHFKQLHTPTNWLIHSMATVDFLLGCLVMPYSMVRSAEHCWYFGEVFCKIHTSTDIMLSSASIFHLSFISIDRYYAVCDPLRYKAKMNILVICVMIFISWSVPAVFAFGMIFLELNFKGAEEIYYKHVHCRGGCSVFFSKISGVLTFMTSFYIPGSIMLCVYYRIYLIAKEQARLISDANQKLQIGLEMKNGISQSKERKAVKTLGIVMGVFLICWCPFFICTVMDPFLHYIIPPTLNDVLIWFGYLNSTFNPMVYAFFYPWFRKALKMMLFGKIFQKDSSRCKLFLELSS
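Assay system: CHO-derived RD-HGA16 cells stably expressing human TAAR1 plus Gα16. Timing: 140 s kinetic read after compound, 140 s after agonist. Technique: kinetic Fluo-8 calcium fluorescence measurement. Measure: % inhibition of agonist calcium response.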
MC4R ag barr – MC4R agonists recruiting beta-arrestin, primary screen, cell-based, luminescence, agonist arm of biased-ligand search. activation, % at 8.9 µM. Melanocortin receptor 4 (Homo sapiens), P32245. hit rate 0.98% among 360,000. U2OS MC4R beta-arrestin complementation; percent of melanotan II response, DMSO zero;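 active = activation above a per-plate cutoff, the mean activation of sample wells on that plate plus 3 SD, cut at about 8% in these data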
Target sequence (P32245 whole entry, looked up): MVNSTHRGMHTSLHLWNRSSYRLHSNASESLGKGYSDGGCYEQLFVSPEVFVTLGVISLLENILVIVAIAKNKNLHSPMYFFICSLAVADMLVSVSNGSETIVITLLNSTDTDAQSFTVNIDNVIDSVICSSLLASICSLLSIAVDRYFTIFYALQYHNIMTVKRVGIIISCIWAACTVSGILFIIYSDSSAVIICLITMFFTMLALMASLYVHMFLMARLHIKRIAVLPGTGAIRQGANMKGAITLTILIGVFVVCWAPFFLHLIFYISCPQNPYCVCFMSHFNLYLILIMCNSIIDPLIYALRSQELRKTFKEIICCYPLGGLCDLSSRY
HTR2A ag – mouse Htr2a agonists via beta-arrestin recruitment, primary screen, cell-based, luminescence. CHO-K1 mHTR2A beta-arrestin complementation; percent of 30 µM serotonin response. activation, % at 7.6 µM. hit rate 0.66% among 360,000;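 active = activation above a run cutoff, the mean activation of all tested compounds plus 3 SD, cut at about 14% in these data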;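 note: 0% = plate median of compound wells and 100% = 30 µM serotonin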
TAAR1 ag – human TAAR1 agonists, primary screen, Fluo-8 calcium fluorescence, CHO RD-HGA16 cells | activation, % at 3 µM | vehicle wells 0%, saturating PEA agonist 100% | AID 624467, 2012 | hit rate 0.99% among 360,000;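 active = activation above the mean activation of all test compounds in the run plus 3 SD, cut at about 38% in these data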
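System: CHO-derived RD-HGA16 cells with stable Gα16 and human TAAR1. Times: 17-24 h plating, Fluo-8 75 min 37 °C, 30 min RT. Measured by: calcium-sensitive Fluo-8 signal, excitation 470-495, emission 515-575 nm. Read-out basis: % activation relative to PEA EC100 response. Control set: DMSO and PEA EC100. Repeats: no replicates (n 1).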
MC4R antag cAMP – MC4R antagonists of cAMP signaling, primary screen, cell-based, TR-FRET, antagonist arm of biased-ligand search; Melanocortin receptor 4 (Homo sapiens), P32245; inhibition, % at 6.5 µM; hit rate 0.48% among 360,000; MC4R-expressing cells, MTII-stimulated cAMP, LANCE TR-FRET; AID 540295, 2011;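 active = inhibition above its plate's cutoff, the mean of tested wells on that plate plus 3 SD, cut at about 29% in these data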;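 note: 0% = Melanotan II alone and 100% = Melanotan II plus saturating MCL0020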
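System – human MC4R-expressing U2OS cells · Also added – Melanotan II · Dosing – one concentration, 6.5 µM nominal · Timing – 30-min compound, 1-h challenge, 1-h detection, room temperature · Measured by – Eu-cAMP/anti-cAMP TR-FRET, emission 671 nm · Replicates – singlicate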
B2AR ag – beta2AR agonists driving receptor internalization, primary screen, cell-based, FAP fluorogen, flow cytometry; hit rate 0.43% among 340,000; response, % (test concentration not listed); Am2.2-beta2AR cells; Beta-2 adrenergic receptor (Homo sapiens), P07550;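 active = response above a set limit, near 3 SD of response in nonfluorescent compounds, cut at about 42% in these data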
MC4R barr ag – MC4R beta-arrestin agonists, retest, confirmation, cell-based, luminescence, U2OS. shares compounds with MC4R ag barr. U2OS MC4R beta-arrestin recruitment; scaled DMSO 0%, Melanotan II 100%. activation, % at 8.9 µM. hit rate 31% among 2,400;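 active = mean activation across replicates above the hit cutoff set in the earlier primary screen, cut at about 8% in these data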
MOR-DOR barr ag – agonists of MOR-DOR heterodimerization, counter-screen for MC4R biased agonist project, cell-based, luminescence; shares compounds with MC4R ag barr; U2OS PathHunter beta-arrestin, beta-gal luminescence; percent of deltorphin B response, DMSO zero; activation, % at 9.2 µM; hit rate 5.8% among 2,400; AID 602194, 2012;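 active = mean activation across replicates exceeds the hit threshold derived in the earlier primary screen, cut at about 18% in these data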;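 note: 100% = deltorphin B at 0.9 µM final and 0% = DMSO alone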
The depositor's hits bear a star; x = no result given.

SMILES | TAAR1 antagonist | MC4R ag barr | HTR2A ag | TAAR1 ag | MC4R antag cAMP | B2AR ag | MC4R barr ag | MOR-DOR barr ag
COc1ccc(C2CC(c3ccc(Cl)cc3Cl)n3nc(N)nc3N2)cc1 (centres undefined) | -11 | 15* | 1 | 5 | 5 | 0 | 13* | 7
O=C1O[C@@H](c2ccccc2)C[C@@H](O)C(=O)CCc2ccccc21 | 0 | x | 4 | 0 | x | x | x | x
Cc1nc2cc[nH]n2c(=O)c1CCc1ccccc1 | -17 | x | x | 3 | x | x | x | x
COCc1cc(N2CCN(C(=O)OC(C)(C)C)C[C@H]2C)ccc1N1CCN(Cc2ccccc2)[C@@H](C)C1 | -3 | x | x | -2 | x | x | x | x
O=C(NC(=O)c1ccccc1)Nc1ccc(-c2cnco2)cc1 | -27 | 0 | 3 | 2 | 7 | -1 | x | x
CCCCCOC(=O)Nc1ccc(S(=O)(=O)Nc2cccc([N+](=O)[O-])c2)cc1 | 19 | 14* | -4 | 4 | -3 | 2 | 9.7* | 7
O=[N+]([O-])c1ccccc1C(O)Cc1ccccn1 (centres undefined) | -3 | 0 | 8 | 1 | -2 | -5 | x | x
N#C/C(=C\c1ccc(N2CCOCC2)c([N+](=O)[O-])c1)c1nc2ccccc2[nH]1 | 12 | 0 | -1 | 13 | 4 | 1 | x | x
CC(=O)c1cccc(NC(=O)c2cccc3ccccc23)c1 | 6 | -3 | -1 | 4 | 6 | 0 | x | x
Cc1ccc(NC(=O)c2ncn(CCCN3CCN(Cc4cccc5ccccc45)CC3)n2)cc1C | 24 | 16* | -7 | 21 | 6 | 36 | 26* | 9
CCN(C(=O)c1cc2c(=O)[nH]c3ccc(C)cc3c2s1)c1cccc(C)c1 | -36 | 7 | 4 | 1 | -6 | -3 | x | x
CC(C)C(=O)N1CCC1(C)C(=O)NCc1ccc(C(C)(C)C)cc1 (centres undefined) | -11 | -1 | 0 | 6 | 12 | x | x | x
COc1ccc(CCNC(=O)CSc2cn(Cc3ccccc3)c3ccccc23)cc1OC | 30 | 13* | -1 | 2 | -12 | 1 | 6 | 4
CCc1ccc(N=C2NC(=O)/C(=C/c3cc(OC)c(O)c(OC)c3)S2)cc1 | 17 | 14* | -4 | 3 | 2 | -5 | 13* | 7
Cc1ccc(OC2CCN(C(=O)[C@@H](Cc3ccccc3)NC(=O)[C@H]3O[C@@H](n4ccc(=O)[nH]c4=O)[C@H](O)[C@@H]3O)CC2)cc1 | -12 | x | x | 0 | x | x | x | x
CCOC(=O)N1CCN(C(=O)c2cc(Cl)c(Cl)cc2C(=O)O)CC1 | x | -1 | 2 | x | -5 | 2 | x | x
CN1C(=O)NC(=O)C1c1ccccc1 (centres undefined) | -2 | -1 | 5 | 2 | 9 | 0 | x | x
COc1ccc(CCNCC(O)COc2cccc(Br)c2)cc1OC (centres undefined) | -9 | -2 | -7 | 16 | 1 | -12 | x | x
CCOC(=O)C(NCc1ccccc1OC)(NC(C)=O)C(F)(F)F (centres undefined) | -13 | 0 | -4 | 21 | -5 | -2 | x | x
O=C(NNc1nc2ccccc2s1)Nc1ccc(Cl)c(Cl)c1 | 12 | 16* | 1 | 0 | 20 | 2 | 9.2* | 10
CCOC(=O)N1CCC(N2C(=O)c3ccc(C(=O)Nc4cccc(OC)c4)cc3C2=O)CC1 | 5 | 12* | 3 | 10 | 1 | 9 | 2 | 4
COc1ccc(NC(=O)CCN2CCN(c3ccccc3F)CC2)c(OC)c1 | 19 | -1 | 7 | -2 | 1 | -7 | x | x
Cc1nnc(SCC(=O)NC(=O)Nc2ccc3c(c2)OCCO3)s1 | 5 | 0 | 0 | 4 | 1 | 0 | x | x
Cc1cc2nc(C3CCCCC3)c(Cc3cccc(F)c3)n2c(C)c1Br | -21 | x | -4 | 6 | x | x | x | x
COc1ccccc1Nc1nnc(SCC(=O)NC(=O)Nc2ccc3c(c2)OCCO3)s1 | 11 | 17* | -1 | 2 | 5 | 0 | -1 | 3
SMILES | TAAR1 antagonist | MC4R ag barr | HTR2A ag | TAAR1 ag | MC4R antag cAMP | B2AR ag | MC4R barr ag | MOR-DOR barr ag
COc1ccc(CC(=O)Oc2ccc(Br)cc2F)cc1S(=O)(=O)N1CCOCC1 | -26 | -2 | 1 | 3 | 17 | -1 | x | x
O=C(COc1ccc(Cl)cc1Cl)Nc1ccc(CN2CCOCC2)cc1 | -11 | 1 | -1 | 13 | 5 | -6 | x | x
N/C(=N\c1nc(CSc2nc3ccccc3s2)cc(=O)[nH]1)Nc1ccc(F)cc1 | 0 | 12* | -6 | 18 | 2 | -15 | 1 | 3
C=CCOc1ccc(/C=C/C(=O)OCC(=O)NCc2cccc(OC)c2)cc1 | 33 | 28* | 3 | 0 | 3 | -5 | 2 | 5
CCOC(=O)c1c(C)[nH]c(C(=O)OCc2ccc([N+](=O)[O-])cc2)c1C | 11 | 17* | -3 | 0 | 1 | 1 | 4 | 4
O=C(Nc1ccc(N2CCOCC2)cc1)c1ccc2nc(-c3ccco3)c(-c3ccco3)nc2c1 | 31 | 10* | 1 | 9 | -14 | 16 | -1 | 17
COc1ccc(NC(=O)Nc2nnc(-c3cccs3)s2)cc1 | 0 | 13* | 9 | 3 | -2 | 3 | 0 | 5
CN(c1ccccc1)S(=O)(=O)c1cccc(NC(=O)CCNC(=O)c2ccc(Cl)cc2)c1 | 37 | 0 | -2 | 4 | 7 | 15 | x | x
COC(=O)c1ccc(NC(=O)c2cc(-c3ccccn3)nc3ccccc23)cc1 | -23 | 3 | 3 | 1 | 15 | -1 | x | x
COc1cc2nc(SCC(=O)NCc3ccco3)n(Cc3ccc(Cl)cc3)c(=O)c2cc1OC | -1 | 13* | -5 | 8 | -2 | 1 | -2 | 11
Cc1nc(C)c(-c2ccc(SCC(=O)Nc3ccc(C)c(Cl)c3)nn2)s1 | 32 | 10* | -1 | 7 | -1 | -4 | 3 | 6
